# In ChEMBL document CHEMBL4842338, “System-oriented optimization of multi-target 2,6-diaminopurine derivatives: Easily accessible broad-spectrum antivirals active against flaviviruses, influenza virus and SARS-CoV-2” (Eur J Med Chem, 2021):
# What was measured:
# [1] = Selectivity index, ratio of CC50 for human A549 cells to IC50 for Influenza A Puerto Rico/8/34/H1N1 infected in human A549 cells; format: toxicity, cell-based; conditions: read-out: Selectivity Index
# Outline: (§1)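 MDCK or A549 cells (2.5 × 10⁵/well) infected with A/Puerto Rico/8/34 H1N1 for 1 h at 37 °C, then washed. Compound (0.5–20 μM) added in 2% FBS medium for 24 h, with DMSO final ≤0.2%. Virus in supernatants read by hemagglutination. CC₅₀ by MTT (2 × 10⁴ cells/well, same concentrations, 24 h, absorbance 570 nm). SI = CC₅₀/IC₅₀.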
# Influenza A virus [2] = experiment: Antiviral activity against Influenza A Puerto Rico/8/34/H1N1 infected in human A549 cells assessed as inhibition of viral replication after 24 hrs by hemagglutination assay; format: functional, organism-based; conditions: A/Puerto Rico/8/1934(H1N1), A549, 24 h
# A549 = experiment: Cytotoxicity against human A549 cells assessed as reduction in cell viability measured after 24 hrs by MTT assay; format: cell-based; conditions: a549, 24 h
# [3] = Cytotoxicity against human Huh-7 cells assessed as reduction in cell viability by Celltiter-Glo luminescent cell viability assay; format: cell-based; conditions: Huh-7 cells
# Outline: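 Compound-exposed cells assessed by CellTiter-Glo luminescence versus DMSO control; CC50 from dose-response.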
# dengue virus type 2 = experiment: Antiviral activity against Dengue virus serotype 2 New Guinea C infected in pre-seeded Huh-7 cells assessed as inhibition of viral replication incubated for 72 hrs by immunodetection based secondary yield reduction assay; format: functional, organism-based; conditions: Dengue virus, New Guinea C, Huh-7, 72 h; read-out: IC50
# [4] = Selectivity index, ratio of CC50 for human Huh-7 cells to IC50 for Dengue virus serotype 2 New Guinea C infected in pre-seeded Huh-7 cells assessed as inhibition of viral replication incubated for 72 hrs by immunodetection based secondary yield reduction assay; format: toxicity, cell-based; conditions: read-out: Selectivity Index
# Zika virus = experiment: Antiviral activity against Zika virus H/PF/2013 infected in pre-seeded Huh-7 cells assessed as inhibition of viral replication incubated for 72 hrs by immunodetection based secondary yield reduction assay; format: functional, organism-based; conditions: H/PF/2013, Huh-7, 72 h
# [5] = Selectivity index, ratio of CC50 for human Huh-7 cells to IC50 for Zika virus H/PF/2013 infected in pre-seeded Huh-7 cells assessed as inhibition of viral replication incubated for 72 hrs by immunodetection based secondary yield reduction assay; format: toxicity, cell-based; conditions: read-out: Selectivity Index
# MDCK = experiment: Cytotoxicity against MDCK cells assessed as reduction in cell viability measured after 24 hrs by MTT assay; format: cell-based, Canis lupus familiaris; conditions: dog, mdck, 24 h
# Influenza A virus [6] = experiment: Antiviral activity against Influenza A Puerto Rico/8/34/H1N1 infected in MDCK cells assessed as inhibition of viral replication measured in supernatants of infected cells after 24 hrs by hemagglutination assay; format: functional, organism-based; conditions: A/Puerto Rico/8/1934(H1N1)
# [7] = Selectivity index, ratio of CC50 for MDCK cells to IC50 for Influenza A Puerto Rico/8/34/H1N1 infected in MDCK cells; format: toxicity, cell-based; conditions: dog, read-out: Selectivity Index; outline: as §1
# [8] = Inhibition of Dengue virus 2 […] RNA dependent RNA polymerase incubated for 10 mins by picogreen staining based fluorescent analysis (Rvb= 0.27+/-0.03 uM); design: species or system dengue virus type 2
# [9] = Inhibition of full length Dengue virus 2 NS5 RNA dependent RNA polymerase incubated for 10 mins by picogreen staining based fluorescent analysis (Rvb= 0.32+/-0.05 uM); design: species or system dengue virus type 2
# [10] = Inhibition of full length ZIKA virus NS5 RNA dependent RNA polymerase incubated for 10 mins by picogreen staining based fluorescent analysis (Rvb= 1+/-0.2 uM)
# [11] = Inhibition of DENV NS5-MTase domain using GpppA2'OMe-RNA74 as a substrate incubated for 30 mins by filter binding assay; design: species or system dengue virus type 2
# Outline: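 MTase (1 μM) incubated with increasing inhibitor in 40 mM Tris-HCl pH 7.5, 5 mM DTT, 10 μM AdoMet ([3H]-labelled), 0.5 μM GpppA2′OMe-RNA74 substrate, 30 °C for 30 min; stopped in ice-cold 100 μM AdoHcy; DEAE filter binding, scintillation counting.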
# [12] = Inhibition of full length ZIKV NS5-MTase domain using 7MeGpppAC4 as a substrate incubated for 30 mins by filter binding assay; design: species or system Zika virus
# [13] = target: Src (Proto-oncogene tyrosine-protein kinase Src) (Homo sapiens, UniProt P12931); experiment: Inhibition of human recombinant N terminal His6 tagged full length Src assessed as residual activity at 5 uM using KVEKIGEGTYGVVYK as a substrate in the presence of NP-40 incubated for 10 mins by scintillation counting analysis relative to control; conditions: probe KVEKIGEGTYGVVYK, read-out: Activity
# Outline: (§2)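 Compounds at fixed 5 μM; 10–50 ng kinase, substrate and NP-40/BSA per supplementary table, 10 μL at 30 °C for 10 min in low-binding tubes. Reactions spotted on filter, dried, scintillation counted. Mean ± SD of two independent experiments.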
# [14] = target: Abl (Tyrosine-protein kinase ABL1) (Homo sapiens, UniProt P00519); experiment: Inhibition of human recombinant N terminal His6 tagged Abl (27 to end residue) assessed as residual activity at 5 uM using KKGEAIYAADFA-NH2 as a substrate in the presence of NP-40 incubated for 10 mins by scintillation counting analysis relative to control; conditions: probe KKGEAIYAADFA-NH2, read-out: Activity; outline: as §2
# [15] = target: Fyn (Tyrosine-protein kinase Fyn) (Homo sapiens, UniProt P06241); experiment: Inhibition of human recombinant N terminal His6 tagged full length Fyn assessed as residual activity at 5 uM using […] as a substrate in the presence of NP-40 incubated for 10 mins by scintillation counting analysis relative to control; conditions: probe […], read-out: Activity; outline: as §2
# [16] = target: PIK3CA (Phosphatidylinositol 4,5-bisphosphate 3-kinase catalytic subunit alpha isoform) (Homo sapiens, UniProt P42336); experiment: Inhibition of human full length PIK3CA assessed as residual activity at 5 uM using PI:PS (1:3) as a substrate incubated for 10 mins by scintillation counting analysis relative to control; conditions: full length PIK3CA enzyme, probe PI:PS (1:3), read-out: Activity
# Outline: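 Radiometric kinase reaction with 10–50 ng enzyme and compound fixed at 5 μM, 10 μL at 30 °C for 10 min. Reactions spotted on filter and counted by scintillation. Residual activity is the mean ± SD of two independent experiments.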
# CDK9/cyclin T1 = CDK9/cyclin T1 (Homo sapiens, UniProt P50750); experiment: Inhibition of human full length CDK9/ His-tagged cT1 assessed as residual activity at 5 uM using CDKtide as a substrate in the presence of BSA incubated for 10 mins by scintillation counting analysis relative to control; format: protein-complex assay; conditions: full length CDK9/His-tagged cyclin T1 complex, probe CDKtide, read-out: Activity; outline: as §2
# Sequence of CDK9/cyclin T1 (O60563 whole entry): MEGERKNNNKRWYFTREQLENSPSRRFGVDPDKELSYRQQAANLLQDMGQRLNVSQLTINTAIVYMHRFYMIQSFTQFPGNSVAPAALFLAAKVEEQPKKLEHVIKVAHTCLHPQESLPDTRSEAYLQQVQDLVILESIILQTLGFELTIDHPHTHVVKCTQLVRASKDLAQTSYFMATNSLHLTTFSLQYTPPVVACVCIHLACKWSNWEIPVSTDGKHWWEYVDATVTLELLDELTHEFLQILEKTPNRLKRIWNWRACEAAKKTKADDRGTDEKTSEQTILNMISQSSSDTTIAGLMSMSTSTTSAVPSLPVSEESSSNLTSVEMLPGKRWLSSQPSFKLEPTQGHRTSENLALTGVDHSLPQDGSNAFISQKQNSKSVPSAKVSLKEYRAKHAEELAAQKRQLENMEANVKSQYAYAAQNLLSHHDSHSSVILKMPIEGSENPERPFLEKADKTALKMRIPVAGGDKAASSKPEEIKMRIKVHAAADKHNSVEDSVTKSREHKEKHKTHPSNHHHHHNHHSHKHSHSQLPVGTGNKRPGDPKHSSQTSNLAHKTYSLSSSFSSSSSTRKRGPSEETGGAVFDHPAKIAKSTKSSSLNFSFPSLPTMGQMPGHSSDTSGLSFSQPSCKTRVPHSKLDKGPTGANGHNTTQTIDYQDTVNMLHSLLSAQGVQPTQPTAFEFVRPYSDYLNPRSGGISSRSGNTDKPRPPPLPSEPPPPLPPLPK
# Sequence of CDK9/cyclin T1 (P50750 whole entry): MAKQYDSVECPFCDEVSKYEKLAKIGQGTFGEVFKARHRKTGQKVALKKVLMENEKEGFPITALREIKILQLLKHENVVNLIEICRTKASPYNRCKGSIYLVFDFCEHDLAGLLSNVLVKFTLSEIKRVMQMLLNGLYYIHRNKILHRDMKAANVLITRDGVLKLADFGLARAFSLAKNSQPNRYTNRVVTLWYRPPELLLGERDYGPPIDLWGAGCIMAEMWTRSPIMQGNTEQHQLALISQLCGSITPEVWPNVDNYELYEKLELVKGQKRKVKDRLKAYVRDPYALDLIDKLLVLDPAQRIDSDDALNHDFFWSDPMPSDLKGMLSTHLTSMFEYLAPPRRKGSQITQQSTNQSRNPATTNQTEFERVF
# Sequence of Abl (Tyrosine-protein kinase ABL1) (P00519 whole entry): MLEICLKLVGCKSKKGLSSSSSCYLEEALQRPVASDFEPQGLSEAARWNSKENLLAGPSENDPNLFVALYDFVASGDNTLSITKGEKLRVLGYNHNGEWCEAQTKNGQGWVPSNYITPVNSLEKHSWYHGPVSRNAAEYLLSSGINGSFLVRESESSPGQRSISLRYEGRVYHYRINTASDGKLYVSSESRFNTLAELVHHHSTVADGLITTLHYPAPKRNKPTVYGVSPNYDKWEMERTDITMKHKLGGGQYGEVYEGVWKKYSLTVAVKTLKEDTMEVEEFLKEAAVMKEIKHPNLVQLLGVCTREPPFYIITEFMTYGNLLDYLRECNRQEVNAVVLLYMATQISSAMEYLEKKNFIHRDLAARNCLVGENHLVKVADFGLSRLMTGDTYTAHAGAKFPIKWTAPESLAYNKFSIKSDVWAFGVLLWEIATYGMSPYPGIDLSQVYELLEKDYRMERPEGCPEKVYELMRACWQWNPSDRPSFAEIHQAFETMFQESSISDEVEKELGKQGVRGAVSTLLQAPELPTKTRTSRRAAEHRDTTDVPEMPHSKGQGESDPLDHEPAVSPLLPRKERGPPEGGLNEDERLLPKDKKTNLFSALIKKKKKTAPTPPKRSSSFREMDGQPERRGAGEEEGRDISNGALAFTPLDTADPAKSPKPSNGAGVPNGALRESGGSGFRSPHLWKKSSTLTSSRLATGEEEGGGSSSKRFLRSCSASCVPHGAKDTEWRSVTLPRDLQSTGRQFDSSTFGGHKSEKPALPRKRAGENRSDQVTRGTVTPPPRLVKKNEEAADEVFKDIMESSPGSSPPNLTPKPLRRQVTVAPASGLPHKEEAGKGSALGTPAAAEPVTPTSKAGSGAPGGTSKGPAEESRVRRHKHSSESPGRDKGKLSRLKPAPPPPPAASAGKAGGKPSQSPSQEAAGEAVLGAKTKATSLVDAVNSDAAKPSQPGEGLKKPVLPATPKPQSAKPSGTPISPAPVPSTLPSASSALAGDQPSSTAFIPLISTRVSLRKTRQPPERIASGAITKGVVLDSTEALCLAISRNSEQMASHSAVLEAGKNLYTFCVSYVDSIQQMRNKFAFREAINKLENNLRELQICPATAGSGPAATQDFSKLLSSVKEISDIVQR
# Sequence of Src (Proto-oncogene tyrosine-protein kinase Src) (P12931 2-536 limits assumed): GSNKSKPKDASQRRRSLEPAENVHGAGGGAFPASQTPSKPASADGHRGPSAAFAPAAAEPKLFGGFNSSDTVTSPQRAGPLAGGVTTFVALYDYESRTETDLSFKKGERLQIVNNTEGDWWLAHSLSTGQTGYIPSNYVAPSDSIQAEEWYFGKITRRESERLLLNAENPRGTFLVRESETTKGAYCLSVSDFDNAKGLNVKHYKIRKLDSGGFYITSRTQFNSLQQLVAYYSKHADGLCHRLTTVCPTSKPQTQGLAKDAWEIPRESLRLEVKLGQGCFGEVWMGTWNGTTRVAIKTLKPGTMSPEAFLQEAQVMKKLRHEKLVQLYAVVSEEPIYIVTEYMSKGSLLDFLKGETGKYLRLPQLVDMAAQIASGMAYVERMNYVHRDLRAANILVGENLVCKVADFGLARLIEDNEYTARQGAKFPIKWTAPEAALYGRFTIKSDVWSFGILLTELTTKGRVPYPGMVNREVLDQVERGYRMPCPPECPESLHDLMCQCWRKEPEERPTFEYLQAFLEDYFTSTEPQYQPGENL
# Sequence of Fyn (Tyrosine-protein kinase Fyn) (P06241 whole entry, canonical isoform): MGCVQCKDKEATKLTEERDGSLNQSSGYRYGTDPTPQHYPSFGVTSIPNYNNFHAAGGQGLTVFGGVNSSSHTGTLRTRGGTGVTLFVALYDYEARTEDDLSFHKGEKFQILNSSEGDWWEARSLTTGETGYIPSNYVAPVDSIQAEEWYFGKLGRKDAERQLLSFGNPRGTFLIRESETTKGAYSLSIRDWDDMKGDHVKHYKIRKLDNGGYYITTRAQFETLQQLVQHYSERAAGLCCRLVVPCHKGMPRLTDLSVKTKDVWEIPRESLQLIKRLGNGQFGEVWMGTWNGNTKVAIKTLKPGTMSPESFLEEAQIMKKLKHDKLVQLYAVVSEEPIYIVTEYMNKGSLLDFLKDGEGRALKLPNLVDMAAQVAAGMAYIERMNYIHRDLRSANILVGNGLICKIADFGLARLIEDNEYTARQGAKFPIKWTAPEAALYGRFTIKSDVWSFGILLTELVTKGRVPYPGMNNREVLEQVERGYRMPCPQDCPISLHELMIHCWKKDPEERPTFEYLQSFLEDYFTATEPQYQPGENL
# Sequence of PIK3CA (Phosphatidylinositol 4,5-bisphosphate 3-kinase catalytic subunit alpha isoform) (P42336 whole entry, canonical isoform): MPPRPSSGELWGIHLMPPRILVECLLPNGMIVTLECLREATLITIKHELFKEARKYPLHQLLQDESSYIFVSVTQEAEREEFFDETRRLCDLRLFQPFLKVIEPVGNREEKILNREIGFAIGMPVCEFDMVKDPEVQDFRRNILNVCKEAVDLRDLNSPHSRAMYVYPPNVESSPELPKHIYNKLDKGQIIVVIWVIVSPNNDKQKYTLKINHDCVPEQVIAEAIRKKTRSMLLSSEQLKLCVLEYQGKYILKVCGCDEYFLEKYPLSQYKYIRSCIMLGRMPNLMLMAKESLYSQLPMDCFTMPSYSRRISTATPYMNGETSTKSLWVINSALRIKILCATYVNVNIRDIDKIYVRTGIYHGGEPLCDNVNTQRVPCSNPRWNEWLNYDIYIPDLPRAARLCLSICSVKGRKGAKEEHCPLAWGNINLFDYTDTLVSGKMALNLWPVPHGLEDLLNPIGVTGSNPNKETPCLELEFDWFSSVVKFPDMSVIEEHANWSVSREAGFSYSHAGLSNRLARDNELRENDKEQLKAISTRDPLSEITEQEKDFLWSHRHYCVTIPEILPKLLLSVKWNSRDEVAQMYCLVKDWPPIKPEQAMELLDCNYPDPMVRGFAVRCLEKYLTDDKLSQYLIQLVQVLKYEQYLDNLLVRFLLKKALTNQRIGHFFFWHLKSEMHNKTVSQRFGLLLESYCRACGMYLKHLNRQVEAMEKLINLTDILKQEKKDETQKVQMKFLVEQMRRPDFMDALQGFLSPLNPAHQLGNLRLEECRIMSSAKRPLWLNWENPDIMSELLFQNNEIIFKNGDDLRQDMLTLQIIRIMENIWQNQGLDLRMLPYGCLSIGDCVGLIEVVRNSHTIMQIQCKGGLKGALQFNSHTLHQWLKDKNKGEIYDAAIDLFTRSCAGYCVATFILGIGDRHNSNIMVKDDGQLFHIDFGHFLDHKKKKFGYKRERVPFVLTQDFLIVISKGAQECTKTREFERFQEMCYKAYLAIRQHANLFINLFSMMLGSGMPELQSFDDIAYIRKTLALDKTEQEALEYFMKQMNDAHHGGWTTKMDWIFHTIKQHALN
compound,measurement,setting,value
Fc1cccc(Nc2nc(NCCOc3ccccc3)nc3[nH]cnc23)c1,selectivity ratio,[1],2.8
same,IC50,Influenza A virus [2],20.8 µM
same,CC50,A549,58 µM
same,CC50,[3],200 µM
same,IC50,dengue virus type 2,12 µM
same,selectivity ratio at 72 h,[4],17
same,IC50,Zika virus,2.9 µM
same,selectivity ratio at 72 h,[5],68
same,CC50,MDCK,77 µM
same,IC50,Influenza A virus [6],14 µM
same,selectivity ratio,[7],5.5
same,IC50,[8],31.2 µM
same,IC50,[9],> 100 µM
same,IC50,[10],18.9 µM
same,IC50,[11],Not Active
same,IC50,[12],Not Active
same,"activity at 10 min, 5 µM",[13],45%
same,"activity at 10 min, 5 µM",[14],54%
same,"activity at 10 min, 5 µM",[15],> 98%
same,"activity at 10 min, 5 µM",[16],69%
same,"activity at 10 min, 5 µM",CDK9/cyclin T1,87%
